Test results as given in ChEMBL document CHEMBL4406847, “Tryptoline-based benzothiazoles re-sensitize MRSA to β-lactam antibiotics” (Bioorg Med Chem, 2019).

How the values were obtained:
[1] = system: Staphylococcus aureus; assay: Antibacterial activity against methicillin resistant Staphylococcus aureus ATCC BAA-1764 after 18 hrs by broth microdilution method; format: functional; conditions: ATCC BAA-1764, 18 h
How it was run: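 Compound alone, MIC by standard CLSI broth microdilution; lowest concentration with no growth, reported in μg/mL; confirmed in triplicate.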

[2] = system: Staphylococcus aureus; assay: Potentiation of cefazolin induced antibacterial activity against methicillin resistant Staphylococcus aureus NR-46411 assessed as minimum resensitizing concentration after 18 hrs by broth microdilution method; format: functional; conditions: NR-46411, 18 h, read-out: MEC
How it was run: (§1)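 Compound titrated in the presence of cefazolin at its CLSI breakpoint (8 μg/mL); MRC is the compound concentration at which no overnight growth occurs, in μg/mL; confirmed in triplicate.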

[3] = system: Staphylococcus aureus; assay: Potentiation of cefuroxime induced antibacterial activity against methicillin resistant Staphylococcus aureus NRS384 assessed as minimum resensitizing concentration after 18 hrs by broth microdilution method; format: functional; conditions: NRS384, 18 h, read-out: MEC
How it was run: (§2)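 Compound titrated with cefuroxime, using the same method as the cefazolin MRC; MRC is the lowest compound concentration preventing overnight growth, in μg/mL.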

[4] = Cytotoxicity against human HeLa cells assessed as cell growth inhibition measured after 24 hrs by Celltiter Glo luminescent assay; format: cell-based; conditions: HeLa cells
[5] = system: Staphylococcus aureus; assay: Potentiation of cefazolin induced antibacterial activity against methicillin resistant Staphylococcus aureus ATCC BAA-44 assessed as minimum resensitizing concentration after 18 hrs by broth microdilution method; format: functional; conditions: ATCC BAA-44, 18 h, read-out: MEC; how it was run: as §1
[6] = system: Staphylococcus aureus; assay: Potentiation of cefazolin induced antibacterial activity against Staphylococcus aureus ATCC BAA-1683 assessed as minimum resensitizing concentration after 18 hrs by broth microdilution method; format: functional; conditions: ATCC BAA-1683, 18 h, read-out: MEC
How it was run: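 MRSA BAA-1683 grown overnight with cefazolin held at its CLSI breakpoint, 8 μg/mL, plus varying analogue; MRC = analogue concentration giving no overnight growth; confirmed in triplicate.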

[7] = system: Staphylococcus aureus; assay: Potentiation of cefazolin induced antibacterial activity against methicillin resistant Staphylococcus aureus ATCC BAA-1764 assessed as minimum resensitizing concentration after 18 hrs by broth microdilution method; format: functional; conditions: ATCC BAA-1764, 18 h, read-out: MEC; how it was run: as §1
[8] = system: Staphylococcus aureus; assay: Potentiation of cefuroxime mediated antibacterial activity against methicillin resistant Staphylococcus aureus NRS100 assessed as minimum resensitizing concentration after 18 hrs by broth microdilution method; format: functional; conditions: NRS100, 18 h, read-out: MEC; how it was run: as §2
[9] = system: Staphylococcus aureus; assay: Potentiation of cefuroxime induced antibacterial activity against methicillin resistant Staphylococcus aureus NR-46411 assessed as minimum resensitizing concentration after 18 hrs by broth microdilution method; format: functional; conditions: NR-46411, 18 h, read-out: MEC; how it was run: as §2
[10] = system: Staphylococcus aureus; assay: Potentiation of cefuroxime induced antibacterial activity against methicillin resistant Staphylococcus aureus ATCC BAA-1764 assessed as minimum resensitizing concentration after 18 hrs by broth microdilution method; format: functional; conditions: ATCC BAA-1764, 18 h, read-out: MEC; how it was run: as §2
[11] = system: Staphylococcus aureus; assay: Potentiation of cefazolin induced antibacterial activity against methicillin resistant Staphylococcus aureus NRS384 assessed as minimum resensitizing concentration after 18 hrs by broth microdilution method; format: functional; conditions: NRS384, 18 h, read-out: MEC; how it was run: as §1
[12] = system: Staphylococcus aureus; assay: Potentiation of cefuroxime induced antibacterial activity against Staphylococcus aureus ATCC BAA-1683 assessed as minimum resensitizing concentration after 18 hrs by broth microdilution method; format: functional; conditions: ATCC BAA-1683, 18 h, read-out: MEC
How it was run: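 MRSA BAA-1683 grown overnight with cefuroxime plus varying analogue, method as for cefazolin MRC (antibiotic at CLSI breakpoint); MRC = analogue concentration giving no overnight growth; confirmed in triplicate.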

[13] = system: Staphylococcus aureus; assay: Potentiation of cefazolin induced antibacterial activity against methicillin resistant Staphylococcus aureus NRS100 assessed as minimum resensitizing concentration after 18 hrs by broth microdilution method; format: functional; conditions: NRS100, 18 h, read-out: MEC; how it was run: as §1

`Nc1cc(Cl)c2nc(N3CCc4c([nH]c5ccc(Cl)cc45)C3)sc2c1` gave an MIC [1] of over 32 µg/mL, a minimal effective concentration [2] of 0.5 µg/mL and a minimal effective concentration [3] of 4 µg/mL. It also gave a GI50 at 24 h [4] of over 100 µg/mL, a minimal effective concentration [5] of 2 µg/mL and a minimal effective concentration [6] of 1 µg/mL. For the same molecule, the minimal effective concentration [7] was 0.5 µg/mL, the minimal effective concentration [8] was 4 µg/mL and the minimal effective concentration [9] was under 0.25 µg/mL. The minimal effective concentration [10] was 32 µg/mL, the minimal effective concentration [11] was 4 µg/mL and the minimal effective concentration [12] was 8 µg/mL. For the same molecule, the minimal effective concentration [13] was 4 µg/mL.
